Peptide text beside a SMILES is read from it.
Key:
[1] = Selectivity is the ratio of inhibitory concentrations at alpha4-beta1 integrin to alpha4-beta7 integrin
Integrin alpha-4/beta-1 = Integrin alpha-4/beta-1 (Homo sapiens, UniProt P05556+P13612); assay: Inhibitory concentration affording 50% inhibition of alpha4-beta1 integrin binding to VCAM-1, using ELISA assay.; assay type: protein-complex assay
Summary of the method: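 α4β1 extracted from Ramos cell membranes (lectin chromatography, gel filtration in 1% octylglucoside), with 1 mM MnCl2 throughout. Wells coated with 4 µg/mL recombinant soluble human VCAM-1 (5 N-terminal Ig domains, from CHO cells) and blocked with 1% BSA. Inhibitor and receptor 2 h at 37 °C in Tris pH 7.4. Bound receptor detected with anti-β1 mAb 2D4.6, then HRP anti-mouse and TMB at 450 nm. IC50 at half-maximal absorbance.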

Integrin alpha-4/beta-7 = target: T1, Integrin alpha-4/beta-7 (Homo sapiens, UniProt P13612+P26010); assay: Ability to block the alpha4-beta7 integrin-MAdCAM-1 binding interaction using a protein ELISA format; assay type: protein-complex assay
T1 sequence (P13612 whole entry): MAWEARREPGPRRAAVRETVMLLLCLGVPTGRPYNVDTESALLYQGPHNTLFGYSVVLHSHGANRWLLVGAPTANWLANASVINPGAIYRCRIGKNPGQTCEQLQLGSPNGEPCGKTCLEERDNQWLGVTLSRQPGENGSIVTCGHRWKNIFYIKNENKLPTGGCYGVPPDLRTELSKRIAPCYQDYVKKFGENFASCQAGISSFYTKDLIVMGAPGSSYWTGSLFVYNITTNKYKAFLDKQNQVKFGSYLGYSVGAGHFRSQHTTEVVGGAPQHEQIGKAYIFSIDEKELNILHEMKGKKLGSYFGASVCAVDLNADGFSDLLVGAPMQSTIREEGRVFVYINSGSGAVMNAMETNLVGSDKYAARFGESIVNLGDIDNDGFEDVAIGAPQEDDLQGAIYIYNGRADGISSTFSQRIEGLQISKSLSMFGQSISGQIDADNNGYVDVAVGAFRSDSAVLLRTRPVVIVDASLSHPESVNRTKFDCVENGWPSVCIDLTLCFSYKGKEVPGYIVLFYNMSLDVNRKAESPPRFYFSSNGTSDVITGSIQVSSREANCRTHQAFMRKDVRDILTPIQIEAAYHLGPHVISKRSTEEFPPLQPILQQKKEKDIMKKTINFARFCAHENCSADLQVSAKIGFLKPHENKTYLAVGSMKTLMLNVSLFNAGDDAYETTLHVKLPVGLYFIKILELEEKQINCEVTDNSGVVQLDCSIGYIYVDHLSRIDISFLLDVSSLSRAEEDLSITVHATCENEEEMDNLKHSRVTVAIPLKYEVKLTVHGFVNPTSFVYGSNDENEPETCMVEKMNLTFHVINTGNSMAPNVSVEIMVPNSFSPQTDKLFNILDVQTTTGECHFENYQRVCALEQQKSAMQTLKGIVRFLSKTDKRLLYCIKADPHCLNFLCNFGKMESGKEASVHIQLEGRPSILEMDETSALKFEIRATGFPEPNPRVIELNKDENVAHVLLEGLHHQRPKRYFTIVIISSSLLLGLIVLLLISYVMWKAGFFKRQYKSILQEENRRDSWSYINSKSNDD
T1 sequence (P26010 whole entry): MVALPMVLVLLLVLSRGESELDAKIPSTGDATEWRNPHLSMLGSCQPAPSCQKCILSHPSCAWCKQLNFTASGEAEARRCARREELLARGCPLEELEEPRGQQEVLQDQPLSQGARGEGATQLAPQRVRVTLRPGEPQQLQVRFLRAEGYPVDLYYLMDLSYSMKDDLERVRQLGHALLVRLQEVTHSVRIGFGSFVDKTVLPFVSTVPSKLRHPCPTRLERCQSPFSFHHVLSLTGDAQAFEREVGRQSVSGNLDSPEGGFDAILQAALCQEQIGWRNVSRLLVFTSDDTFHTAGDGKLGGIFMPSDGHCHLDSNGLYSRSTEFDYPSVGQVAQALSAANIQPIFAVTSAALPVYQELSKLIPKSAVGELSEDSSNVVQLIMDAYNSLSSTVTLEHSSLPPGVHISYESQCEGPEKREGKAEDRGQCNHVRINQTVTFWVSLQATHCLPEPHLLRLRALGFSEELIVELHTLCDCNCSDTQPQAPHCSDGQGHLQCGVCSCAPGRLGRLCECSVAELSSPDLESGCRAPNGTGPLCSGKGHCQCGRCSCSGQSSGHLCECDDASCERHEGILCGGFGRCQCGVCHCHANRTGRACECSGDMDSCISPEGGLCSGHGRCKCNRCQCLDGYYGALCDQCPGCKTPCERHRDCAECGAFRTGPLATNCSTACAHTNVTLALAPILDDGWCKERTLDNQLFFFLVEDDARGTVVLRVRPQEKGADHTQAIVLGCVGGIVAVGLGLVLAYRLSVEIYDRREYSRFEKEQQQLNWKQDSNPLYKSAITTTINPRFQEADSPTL
Summary of the method: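 Plates coated overnight at 4 °C with anti-human α4 antibody 9F10 (2 µg/mL), blocked in Tris pH 7.5 buffer with 1 mM MnCl2, Tween-20 and 0.5% BSA, then loaded with α4β7 purified from transfected JY cells (2 µg/mL). Compounds (1 nM–200 µM final, triplicate) plus MAdCAM-1-Ig-HRP (1 µg/mL), 2 h room temperature. TMB read at 450 nm; IC50 at half-maximal absorbance.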

[2] = target: Integrin alpha-IIb/beta-3 (Homo sapiens, UniProt P05106+P08514); assay: Inhibition of alpha IIb beta3 integrin binding to fibrinogen; assay type: protein-complex assay
[3] = target: Intercellular adhesion molecule (ICAM-1), Integrin alpha-L/beta-2 (Homo sapiens, UniProt P05107+P05362+P20701); assay: Ability to block alphaL-beta2 integrin binding to ICAM-1; assay type: protein-complex assay
Integrin alpha-V/beta-3 = Integrin alpha-V/beta-3 (Homo sapiens, UniProt P05106+P06756); assay: Ability to block the alphaV-beta3 integrin binding to vitronectin; assay type: protein-complex assay
Integrin alpha-5/beta-1 = Integrin alpha-5/beta-1 (Homo sapiens, UniProt P05556+P08648); assay: Ability to block the alpha5-beta1 integrin binding to fibronectin; assay type: protein-complex assay
Chain of Integrin alpha-5/beta-1 (P05556 21-798 limits assumed): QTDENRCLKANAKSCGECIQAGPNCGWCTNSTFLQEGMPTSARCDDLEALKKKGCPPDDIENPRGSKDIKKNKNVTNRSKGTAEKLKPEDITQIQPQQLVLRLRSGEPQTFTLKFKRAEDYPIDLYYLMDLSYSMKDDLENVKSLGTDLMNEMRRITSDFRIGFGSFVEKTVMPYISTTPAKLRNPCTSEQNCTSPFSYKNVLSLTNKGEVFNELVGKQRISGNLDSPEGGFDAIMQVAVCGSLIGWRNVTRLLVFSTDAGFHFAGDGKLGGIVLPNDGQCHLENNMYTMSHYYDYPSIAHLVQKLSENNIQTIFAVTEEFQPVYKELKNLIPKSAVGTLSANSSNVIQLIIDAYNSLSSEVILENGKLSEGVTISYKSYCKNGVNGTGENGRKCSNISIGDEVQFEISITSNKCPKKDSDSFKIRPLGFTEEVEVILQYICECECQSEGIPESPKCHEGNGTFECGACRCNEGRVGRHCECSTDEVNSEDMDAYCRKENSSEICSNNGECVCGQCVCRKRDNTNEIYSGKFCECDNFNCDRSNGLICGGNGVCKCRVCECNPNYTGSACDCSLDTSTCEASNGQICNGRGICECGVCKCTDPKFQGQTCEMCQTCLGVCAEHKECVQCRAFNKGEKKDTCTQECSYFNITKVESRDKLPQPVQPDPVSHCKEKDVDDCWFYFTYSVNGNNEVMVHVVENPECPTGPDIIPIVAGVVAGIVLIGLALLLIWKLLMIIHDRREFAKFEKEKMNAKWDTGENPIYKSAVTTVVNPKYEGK
Chain of Integrin alpha-5/beta-1 (P08648 42-894 limits assumed): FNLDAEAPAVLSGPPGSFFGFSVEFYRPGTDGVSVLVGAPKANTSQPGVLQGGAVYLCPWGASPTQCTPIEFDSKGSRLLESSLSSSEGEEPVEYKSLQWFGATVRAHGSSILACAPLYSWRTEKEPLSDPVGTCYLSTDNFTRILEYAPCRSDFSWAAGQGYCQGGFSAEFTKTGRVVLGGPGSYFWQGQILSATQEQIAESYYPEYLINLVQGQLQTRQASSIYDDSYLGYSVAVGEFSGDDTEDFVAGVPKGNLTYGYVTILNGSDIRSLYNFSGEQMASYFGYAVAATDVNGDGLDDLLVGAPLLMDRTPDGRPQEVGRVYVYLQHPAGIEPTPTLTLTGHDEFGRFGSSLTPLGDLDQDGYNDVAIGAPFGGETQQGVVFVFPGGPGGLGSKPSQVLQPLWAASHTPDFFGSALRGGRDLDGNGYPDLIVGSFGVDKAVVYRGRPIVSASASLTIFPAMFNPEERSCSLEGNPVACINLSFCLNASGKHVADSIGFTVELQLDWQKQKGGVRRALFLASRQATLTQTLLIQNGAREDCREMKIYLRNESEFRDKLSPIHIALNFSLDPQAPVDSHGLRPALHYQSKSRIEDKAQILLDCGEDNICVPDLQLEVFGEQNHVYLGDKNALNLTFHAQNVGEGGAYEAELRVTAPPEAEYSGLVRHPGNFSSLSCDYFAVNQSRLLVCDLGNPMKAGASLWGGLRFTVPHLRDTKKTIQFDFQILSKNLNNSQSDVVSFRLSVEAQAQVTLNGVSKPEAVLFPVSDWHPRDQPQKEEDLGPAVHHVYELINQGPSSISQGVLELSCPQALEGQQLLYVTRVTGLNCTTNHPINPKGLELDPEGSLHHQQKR
Chain of Integrin alpha-5/beta-1 (P08648 895-1049 limits assumed): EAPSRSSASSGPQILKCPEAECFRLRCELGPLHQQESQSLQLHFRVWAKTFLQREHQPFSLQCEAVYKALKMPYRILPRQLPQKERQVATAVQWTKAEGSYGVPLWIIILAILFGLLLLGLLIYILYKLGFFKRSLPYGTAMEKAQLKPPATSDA

Chain of Integrin alpha-4/beta-1 (P05556 whole entry, one chain of several, the tested form may be a part): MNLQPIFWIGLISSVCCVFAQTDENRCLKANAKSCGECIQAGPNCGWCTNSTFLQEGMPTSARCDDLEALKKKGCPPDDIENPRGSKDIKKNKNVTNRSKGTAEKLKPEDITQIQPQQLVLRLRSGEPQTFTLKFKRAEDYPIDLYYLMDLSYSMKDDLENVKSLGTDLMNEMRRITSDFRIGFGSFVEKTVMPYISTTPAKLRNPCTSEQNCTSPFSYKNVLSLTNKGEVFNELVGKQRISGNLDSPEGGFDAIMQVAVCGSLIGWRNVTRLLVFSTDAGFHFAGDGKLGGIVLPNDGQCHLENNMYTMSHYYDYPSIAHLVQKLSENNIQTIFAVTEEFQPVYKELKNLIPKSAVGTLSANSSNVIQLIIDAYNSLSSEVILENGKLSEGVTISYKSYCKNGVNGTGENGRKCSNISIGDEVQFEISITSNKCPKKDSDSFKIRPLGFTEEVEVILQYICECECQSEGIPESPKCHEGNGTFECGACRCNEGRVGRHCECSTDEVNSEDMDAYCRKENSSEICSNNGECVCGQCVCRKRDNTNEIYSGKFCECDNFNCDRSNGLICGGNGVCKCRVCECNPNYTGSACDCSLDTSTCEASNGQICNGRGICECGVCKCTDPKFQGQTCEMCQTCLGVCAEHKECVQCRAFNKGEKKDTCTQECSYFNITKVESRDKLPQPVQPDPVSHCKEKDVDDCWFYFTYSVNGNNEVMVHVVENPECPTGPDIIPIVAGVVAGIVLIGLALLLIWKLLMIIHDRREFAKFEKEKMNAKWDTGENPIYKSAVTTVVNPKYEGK
Chain of Intercellular adhesion molecule (ICAM-1), Integrin alpha-L/beta-2 (P20701 whole entry): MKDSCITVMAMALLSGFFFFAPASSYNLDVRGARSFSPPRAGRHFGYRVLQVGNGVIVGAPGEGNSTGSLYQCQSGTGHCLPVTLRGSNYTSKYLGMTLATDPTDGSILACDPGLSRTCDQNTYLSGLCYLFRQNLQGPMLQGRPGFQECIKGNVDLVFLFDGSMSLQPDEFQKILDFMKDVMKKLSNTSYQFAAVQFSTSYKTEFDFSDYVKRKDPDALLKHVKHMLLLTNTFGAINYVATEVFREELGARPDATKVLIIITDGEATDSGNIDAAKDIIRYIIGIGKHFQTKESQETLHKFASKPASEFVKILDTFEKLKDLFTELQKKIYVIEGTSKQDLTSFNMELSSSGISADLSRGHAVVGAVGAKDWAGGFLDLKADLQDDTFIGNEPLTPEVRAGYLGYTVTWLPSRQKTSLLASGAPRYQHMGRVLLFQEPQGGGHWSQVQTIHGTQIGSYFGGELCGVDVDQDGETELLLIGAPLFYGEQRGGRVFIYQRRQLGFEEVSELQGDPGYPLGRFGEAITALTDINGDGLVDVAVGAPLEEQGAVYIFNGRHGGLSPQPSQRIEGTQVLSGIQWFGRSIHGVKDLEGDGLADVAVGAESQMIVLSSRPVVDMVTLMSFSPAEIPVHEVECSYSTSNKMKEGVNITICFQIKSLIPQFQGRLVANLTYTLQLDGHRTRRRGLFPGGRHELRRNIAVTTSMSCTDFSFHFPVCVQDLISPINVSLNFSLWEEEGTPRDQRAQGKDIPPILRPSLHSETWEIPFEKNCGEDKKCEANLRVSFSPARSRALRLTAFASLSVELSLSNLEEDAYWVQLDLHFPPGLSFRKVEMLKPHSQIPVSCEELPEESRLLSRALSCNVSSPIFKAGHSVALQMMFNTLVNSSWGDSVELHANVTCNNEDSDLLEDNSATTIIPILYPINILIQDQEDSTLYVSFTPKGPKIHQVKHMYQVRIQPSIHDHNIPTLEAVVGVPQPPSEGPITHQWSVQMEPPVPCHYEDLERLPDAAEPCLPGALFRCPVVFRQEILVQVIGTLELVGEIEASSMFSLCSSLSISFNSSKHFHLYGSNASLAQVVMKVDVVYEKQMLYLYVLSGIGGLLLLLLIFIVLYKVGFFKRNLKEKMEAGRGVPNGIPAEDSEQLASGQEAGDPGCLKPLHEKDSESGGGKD
Chain of Intercellular adhesion molecule (ICAM-1), Integrin alpha-L/beta-2 (P05362 whole entry): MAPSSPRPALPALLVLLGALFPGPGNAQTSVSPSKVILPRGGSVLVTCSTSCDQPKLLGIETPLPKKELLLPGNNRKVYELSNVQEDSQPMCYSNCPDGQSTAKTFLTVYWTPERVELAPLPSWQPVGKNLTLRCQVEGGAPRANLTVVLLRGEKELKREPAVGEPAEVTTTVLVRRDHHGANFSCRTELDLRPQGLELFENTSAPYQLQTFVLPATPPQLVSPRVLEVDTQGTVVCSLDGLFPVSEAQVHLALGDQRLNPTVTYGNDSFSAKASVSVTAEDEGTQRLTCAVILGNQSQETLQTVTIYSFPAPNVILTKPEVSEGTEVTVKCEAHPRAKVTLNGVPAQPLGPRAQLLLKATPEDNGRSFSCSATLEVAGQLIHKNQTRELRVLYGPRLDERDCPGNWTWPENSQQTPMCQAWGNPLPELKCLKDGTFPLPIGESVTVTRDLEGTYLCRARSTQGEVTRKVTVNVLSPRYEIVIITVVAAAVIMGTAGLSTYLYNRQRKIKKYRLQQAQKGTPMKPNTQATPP
Chain of Intercellular adhesion molecule (ICAM-1), Integrin alpha-L/beta-2 (P05107 whole entry): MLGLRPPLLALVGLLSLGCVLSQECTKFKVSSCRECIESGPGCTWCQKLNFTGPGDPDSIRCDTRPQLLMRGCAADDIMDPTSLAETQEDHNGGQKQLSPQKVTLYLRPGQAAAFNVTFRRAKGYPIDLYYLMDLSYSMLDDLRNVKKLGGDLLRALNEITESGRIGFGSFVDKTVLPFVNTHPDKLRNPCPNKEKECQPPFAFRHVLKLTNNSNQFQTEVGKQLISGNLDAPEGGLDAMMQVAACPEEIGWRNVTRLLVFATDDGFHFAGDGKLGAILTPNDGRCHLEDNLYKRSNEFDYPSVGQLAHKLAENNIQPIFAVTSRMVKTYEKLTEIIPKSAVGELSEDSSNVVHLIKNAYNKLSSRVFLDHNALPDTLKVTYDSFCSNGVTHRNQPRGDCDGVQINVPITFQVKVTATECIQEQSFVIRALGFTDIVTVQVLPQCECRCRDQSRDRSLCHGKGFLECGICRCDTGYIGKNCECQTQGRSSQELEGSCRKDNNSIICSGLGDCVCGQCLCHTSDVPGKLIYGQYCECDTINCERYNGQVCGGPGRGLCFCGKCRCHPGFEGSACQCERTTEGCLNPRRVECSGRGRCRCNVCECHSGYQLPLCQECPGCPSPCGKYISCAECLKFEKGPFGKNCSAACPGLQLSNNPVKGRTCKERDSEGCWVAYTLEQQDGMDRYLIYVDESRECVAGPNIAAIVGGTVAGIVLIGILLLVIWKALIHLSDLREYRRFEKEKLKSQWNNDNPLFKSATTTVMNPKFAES

| Ratio [1] | SMILES | other results |
| --- | --- | --- |
| > 2.3 | CC(C)C[C@H]1NC(=O)[C@H]([C@H](C)O)NC(=O)[C@@H](CC(=O)O)NC(=O)[C@@H](CO)NC(=O)[C@@H](CCCN=C(N)N)NC(=O)[C@H](N)CSSC[C@H](C(N)=O)NC1=O | IC50 (Integrin alpha-4/beta-1): > 100 µM; IC50 (Integrin alpha-4/beta-7): 43 µM |
| 2.5 | CC(C)C[C@H]1NC(=O)[C@@H]([C@@H](C)O)NC(=O)[C@@H](CC(=O)O)NC(=O)[C@H](CO)NC(=O)[C@@H](CCCN=C(N)N)NC(=O)[C@H](N)CSSC[C@H](C(N)=O)NC1=O | IC50 (Integrin alpha-4/beta-1): 20 µM; IC50 (Integrin alpha-4/beta-7): 7.9 µM |
| 13.1 | CC(C)[C@H]1NC(=O)[C@H]([C@@H](C)O)NC(=O)[C@@H](CC(=O)O)NC(=O)[C@H](CO)NC(=O)[C@@H](CCCN=C(N)N)NC(=O)[C@H](N)CSSC[C@H](C(N)=O)NC1=O | – |
| 0.1 | CC(C)C[C@H]1NC(=O)[C@H]([C@@H](C)O)NC(=O)[C@@H](CCC(=O)O)NC(=O)[C@H](CO)NC(=O)[C@@H](CCCN=C(N)N)NC(=O)[C@H](N)CSSC[C@H](C(N)=O)NC1=O | – |
| 15.5 | CC(C)C[C@H]1NC(=O)[C@H](C(C)C)NC(=O)[C@@H](CC(=O)O)NC(=O)[C@H](CO)NC(=O)[C@@H](CCCN=C(N)N)NC(=O)[C@H](N)CSSC[C@H](C(N)=O)NC1=O | – |

The next lines start with the compound.

| SMILES | Ratio [1] | other results |
| --- | --- | --- |
| CC(C)C[C@@H]1NC(=O)[C@H]([C@@H](C)O)NC(=O)[C@H](CC(=O)O)NC(=O)[C@H](CO)NC(=O)[C@H](CCCN=C(N)N)NC(=O)[C@@H](N)CSSC[C@@H](C(=O)NCC(=O)N[C@@H](CCC(=O)O)C(N)=O)NC1=O (HELM PEPTIDE1{C.R.S.D.T.L.C.G.E.[am]}$PEPTIDE1,PEPTIDE1,1:R3-7:R3$$$V2.0) | – | IC50 [2]: > 25 µM; IC50 (Integrin alpha-4/beta-1): 1.1 µM; IC50 [3]: > 100 µM; IC50 (Integrin alpha-V/beta-3): 1 µM; IC50 (Integrin alpha-4/beta-7): 0.03 µM; IC50 (Integrin alpha-5/beta-1): 6.1 µM |
| C[C@@H](O)[C@@H]1NC(=O)[C@@H](CC(=O)O)NC(=O)[C@H](CO)NC(=O)[C@@H](CCCN=C(N)N)NC(=O)[C@H](N)CSSC[C@H](C(N)=O)NC(=O)[C@H]2CCCN2C1=O | 0.9 | – |
| CC(C)C[C@H]1NC(=O)[C@H]([C@@H](C)O)NC(=O)[C@@H](CC(=O)O)NC(=O)[C@H](CO)NC(=O)[C@@H](Cc2ccc(O)cc2)NC(=O)[C@H](N)CSSC[C@H](C(N)=O)NC1=O | 0.07 | – |
| C[C@@H](O)[C@@H]1NC(=O)[C@@H](CC(=O)O)NC(=O)[C@H](CO)NC(=O)[C@@H](CCCN=C(N)N)NC(=O)[C@H](N)CSSC[C@H](C(N)=O)NC(=O)CNC1=O | > 9 | – |
| CC(C)C[C@H]1NC(=O)[C@H]([C@@H](C)O)NC(=O)[C@@H](CC(=O)O)NC(=O)[C@H](CO)NC(=O)[C@@H](Cc2c[nH]cn2)NC(=O)[C@H](N)CSSC[C@H](C(N)=O)NC1=O | 2.8 | – |
| CSCC[C@@H]1NC(=O)[C@@H](CCCN=C(N)N)NC(=O)[C@H](N)CSSC[C@H](C(N)=O)NC(=O)[C@@H](CC(C)C)NC(=O)[C@H]([C@@H](C)O)NC(=O)[C@@H](CC(=O)O)NC1=O | 1.5 | – |
